Experimental findings from ChEMBL document CHEMBL5230178, “6-Bromoindirubin-3'-oxime derivatives are highly active colistin adjuvants against Klebsiella pneumoniae” (RSC Med Chem, 2023) are described below.

Usually MIC stands for the lowest concentration that inhibits growth of the organism.

Activity calls are given as the source filed them. The calls are words filed in the database; no cut-off is given here. Some results are limits rather than exact numbers.

Data set [1] has as its system Klebsiella pneumoniae. Put plainly: Antibacterial activity against colistin resistant Klebsiella pneumoniae F9 assessed as inhibition of bacterial growth incubated for 16 hrs by broth microdilution method. The class given is functional, organism-based. A digest of the protocol: (§1)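 Bacteria grown 6 h in cation-adjusted Mueller Hinton broth (CAMHB), subcultured to 5×10^5 CFU/mL. Compound added from DMSO stock and serially two-fold diluted in the culture. Incubated stationary at 37 °C for 16 h. MIC taken as the lowest concentration giving 90% growth inhibition versus untreated wells. Duplicate, repeated at least twice.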

In data set [2] the test system is Escherichia coli. The data set can be described thus: Antimicrobial activity against colistin resistant Escherichia coli 25922 harbouring mcr-1 gene assessed as inhibition of microbial growth incubated for 16 hrs by broth microdilution method. The format is functional, organism-based. The gist of the method:
as §1
On the technique in general: Broth dilution looks for growth in wells or tubes with falling amounts of substance.

The subject of data set [3] is Klebsiella pneumoniae. The data set can be described thus: Antibacterial activity against colistin resistant Klebsiella pneumoniae C3 assessed as inhibition of bacterial growth incubated for 16 hrs by broth microdilution method. The class given is functional, organism-based. The gist of the method:
as §1

In data set [4] the test system is Klebsiella pneumoniae. The data set can be described thus: Antibacterial activity against Klebsiella pneumoniae B9 assessed as inhibition of bacterial growth incubated for 16 hrs by broth microdilution method. The class given is functional. A digest of the protocol:
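Broth microdilution in CAMHB. Six-hour culture diluted to 5×10^5 CFU/mL, compound added from DMSO stock, two-fold serial dilution. MIC is the lowest concentration giving 90% growth inhibition versus untreated wells. Run in duplicate, repeated at least twice.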

Data set [5] relates to Klebsiella pneumoniae. The data set can be described thus: Antibacterial activity against colistin resistant Klebsiella pneumoniae F2210291 harbouring mcr-1 gene assessed as inhibition of bacterial growth incubated for 16 hrs by broth microdilution method. The format is functional, organism-based. A digest of the protocol:
as §1

Data set [6] relates to Acinetobacter baumannii. The data set can be described thus: Antimicrobial activity against colistin resistant Acinetobacter baumannii 3941 assessed as inhibition of microbial growth incubated for 16 hrs by broth microdilution method. The class given is functional, organism-based. A digest of the protocol:
as §1

The subject of data set [7] is Klebsiella pneumoniae. The data set can be described thus: Antibacterial activity against colistin resistant Klebsiella pneumoniae I2 assessed as inhibition of bacterial growth incubated for 16 hrs by broth microdilution method. The format is functional, organism-based. A digest of the protocol: as §1
Data set [8] deals with Pseudomonas aeruginosa. Put plainly: Antimicrobial activity against colistin resistant Pseudomonas aeruginosa TRPA 162 assessed as inhibition of microbial growth incubated for 16 hrs by broth microdilution method. The format is functional, organism-based. A digest of the protocol: as §1
For data set [9], the system named is Klebsiella pneumoniae. Put plainly: Synergistic antibacterial activity against Klebsiella pneumoniae B9 assessed as reduction in colony forming unit measured per ml at 5 uM measured after 2 hrs in the presence of 2 ug/ml of colistin by time-kill assay. The class given is functional. A digest of the protocol:
(§2)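 Overnight CAMHB culture subcultured to 5×10^5 CFU/mL in fresh CAMHB, split into 4 mL aliquots. Dosed with carrier only, adjuvant, colistin, or adjuvant plus colistin. Shaken at 37 °C. At 2, 4, 6, 8 and 24 h, 100 µL sampled, ten-fold serially diluted in CAMHB up to 7 times, plated on LB Lennox agar, incubated overnight at 37 °C, colonies counted.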

The subject of data set [10] is Klebsiella pneumoniae. The data set can be described thus: Induction of drug resistance in colistin-resistant Klebsiella pneumoniae B9 assessed as lipid A modification of LPS at 5 uM incubated for 8 hrs by MALDI-TOF analysis. The class given is functional, organism-based. The gist of the method:
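K. pneumoniae B9 grown 18 h at 37 °C in CAMHB, subcultured to 1×10^6 CFU in 120 mL CAMHB. Left untreated or dosed at 5 μM for 8 h, in duplicate. Cells pelleted, washed with endotoxin-free water, and extracted on-plate with 70% citric acid at 110 °C for 30 min. Norharmane matrix applied, then MALDI-TOF in negative ion mode.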

Data set [11] relates to Klebsiella pneumoniae. Put plainly: Potentiation of colistin-induced antibacterial activity against colistin resistant Klebsiella pneumoniae B9 assessed as colistin MIC at 5 uM incubated for 16 hrs by broth microdilution method. The class given is functional. A digest of the protocol: (§3)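 Bacteria grown 6 h in CAMHB, diluted to 5×10^5 CFU/mL. Fixed adjuvant concentration added from DMSO stock; an undosed aliquot gives the colistin MIC alone. Colistin serially two-fold diluted in the compound-dosed suspension. MIC taken at 90% growth inhibition versus untreated wells. Fold change is colistin MIC alone over MIC with adjuvant. Duplicate, repeated at least twice.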

A short description of data set [12]: Hemolytic activity in sheep RBC assessed as hemolysis upto 400 uM incubated for 1 hrs by UV-Vis spectrophotometric analysis. The class given is toxicity, cell-based, Ovis aries. The note with it: erythrocyte. A digest of the protocol:
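Defibrinated sheep blood cells washed three times in PBS by centrifugation (10 min, 10,000 rpm), resuspended in 10 mL PBS, compound added. PBS served as 0% lysis and 1% Triton X-100 as 100% lysis. Shaken at 200 rpm, 37 °C, 1 h, then centrifuged. Supernatant diluted 40-fold in water, absorbance read at 540 nm.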

Data set [13] concerns Pseudomonas aeruginosa. The data set can be described thus: Potentiation of colistin-induced antimicrobial activity against colistin-resistant Pseudomonas aeruginosa TRPA 162 assessed as colistin MIC at 5 uM incubated for 16 hrs by broth microdilution method. The class given is functional. A digest of the protocol:
as §3

Data set [14] relates to Klebsiella pneumoniae. Put plainly: Potentiation of colistin-induced antibacterial activity against colistin resistant Klebsiella pneumoniae F2210291 harbouring mcr-1 gene assessed as colistin MIC at 5 uM incubated for 16 hrs by broth microdilution method. The class given is functional. A digest of the protocol:
as §3

For data set [15], the system named is Klebsiella pneumoniae. The data set can be described thus: Synergistic antibacterial activity against Klebsiella pneumoniae B9 assessed as reduction in colony forming unit measured per ml at 5 uM measured after 8 hrs in the presence of 0.5 ug/ml of colistin by time-kill assay. The class given is functional. The gist of the method: as §2
For data set [16], the system named is Klebsiella pneumoniae. The data set can be described thus: Synergistic antibacterial activity against Klebsiella pneumoniae B9 assessed as reduction in colony forming unit measured per ml at 5 uM measured after 24 hrs in the presence of 2 ug/ml of colistin by time-kill assay. The format is functional. The gist of the method: as §2
For data set [17], the system named is Klebsiella pneumoniae. The data set can be described thus: Potentiation of colistin-induced antibacterial activity against colistin resistant Klebsiella pneumoniae I2 assessed as colistin MIC at 5 uM incubated for 16 hrs by broth microdilution method. The class given is functional. The gist of the method:
as §3

Data set [18] has as its system Klebsiella pneumoniae. Put plainly: Potentiation of colistin-induced antibacterial activity against colistin-resistant Klebsiella pneumoniae B9 assessed as colistin MIC at 1 uM incubated for 16 hrs by broth microdilution method. The format is functional. A digest of the protocol: as §3
Data set [19] relates to Klebsiella pneumoniae. Put plainly: Antibacterial activity against Klebsiella pneumoniae B9 assessed as inhibition of bacterial growth at 5 uM measured upto 24 hrs by time-kill assay. The format is functional, organism-based. The gist of the method:
as §2

Data set [20] relates to Klebsiella pneumoniae. The data set can be described thus: Potentiation of colistin-induced antibacterial activity against colistin resistant Klebsiella pneumoniae C3 assessed as colistin MIC at 5 uM incubated for 16 hrs by broth microdilution method. The format is functional. The gist of the method: as §3
The test system of data set [21] is Klebsiella pneumoniae. The data set can be described thus: Potentiation of colistin-induced antibacterial activity against colistin-resistant Klebsiella pneumoniae B9 assessed as fold change in colistin MIC at 5 uM incubated for 16 hrs by broth microdilution method. The format is functional. A digest of the protocol:
as §3

Data set [22] deals with Escherichia coli. The data set can be described thus: Potentiation of colistin-induced antimicrobial activity against colistin resistant Escherichia coli 25922 harbouring mcr-1 gene assessed as colistin MIC at 5 uM incubated for 16 hrs by broth microdilution method. The format is functional. A digest of the protocol:
as §3

Data set [23] relates to Klebsiella pneumoniae. The data set can be described thus: Potentiation of colistin-induced antibacterial activity against colistin-resistant Klebsiella pneumoniae B9 assessed as colistin MIC at 3 uM incubated for 16 hrs by broth microdilution method. The class given is functional. The gist of the method: as §3
Data set [24] deals with Klebsiella pneumoniae. Put plainly: Synergistic antibacterial activity against Klebsiella pneumoniae B9 assessed as reduction in colony forming unit at 5 uM measured at 6 to 24 hrs in the presence of 4 ug/ml of colistin by time-kill assay. The settings on record: time 6-24 hrs. The format is functional, organism-based. A digest of the protocol:
as §2

In data set [25] the test system is Klebsiella pneumoniae. Put plainly: Potentiation of colistin-induced antibacterial activity against colistin-resistant Klebsiella pneumoniae B9 assessed as fold change in colistin MIC at 3 uM incubated for 16 hrs by broth microdilution method. The class given is functional. A digest of the protocol: as §3
For data set [26], the system named is Acinetobacter baumannii. Put plainly: Potentiation of colistin-induced antimicrobial activity against colistin resistant Acinetobacter baumannii 3941 assessed as assessed as colistin MIC at 5 uM incubated for 16 hrs by broth microdilution method. The class given is functional. The gist of the method: as §3
The test system of data set [27] is Klebsiella pneumoniae. Put plainly: Potentiation of colistin-induced antibacterial activity against colistin-resistant Klebsiella pneumoniae B9 assessed as fold change in colistin MIC at 1 uM incubated for 16 hrs by broth microdilution method. The format is functional. A digest of the protocol:
as §3

Data set [28] concerns Klebsiella pneumoniae. The data set can be described thus: Potentiation of colistin-induced antibacterial activity against colistin resistant Klebsiella pneumoniae F9 assessed as colistin MIC at 5 uM incubated for 16 hrs by broth microdilution method. The class given is functional. The gist of the method:
as §3

As to COLISTIN, the MIC in the data set with Klebsiella pneumoniae [1] stood at 256 mg/L; in the data set with Escherichia coli [2], 16 mg/L; with Klebsiella pneumoniae [3] it was 128 mg/L; in the data set on Klebsiella pneumoniae [4], 512 mg/L; with Klebsiella pneumoniae [5] it was 16 mg/L; in the data set with Acinetobacter baumannii [6] it was 1020 mg/L. Also, the MIC with Klebsiella pneumoniae [7] is 512 mg/L; in the data set with Pseudomonas aeruginosa [8], 1020 mg/L.
Turning to `O=C1Nc2cc(Br)ccc2/C1=C1/Nc2cc(Cl)ccc2/C1=N\O`, the “log(activity)” value with Klebsiella pneumoniae [9] is recorded as 2; with Klebsiella pneumoniae [15], 1; in the data set on Klebsiella pneumoniae [16] it was 1. Also, the outcome in the data set on Klebsiella pneumoniae [10], in the data set with Escherichia coli [2], in the data set on Klebsiella pneumoniae [19], in the data set on Acinetobacter baumannii [6] and in the data set with Pseudomonas aeruginosa [8] was inactive. For the same compound, the minimum inhibitory concentration (MIC) was 0.5 mg/L in the data set with Klebsiella pneumoniae [11]; more than 16 mg/L in the data set with Pseudomonas aeruginosa [13]; 1 mg/L in the data set on Klebsiella pneumoniae [14]; more than 200 µM in the data set with Klebsiella pneumoniae [4]; 2 mg/L with Klebsiella pneumoniae [17]; 16 mg/L with Klebsiella pneumoniae [18]. Moreover, the MIC in the data set with Klebsiella pneumoniae [20] is 1 mg/L; in the data set on Escherichia coli [22], 2 mg/L; with Klebsiella pneumoniae [23], 1 mg/L; in the data set with Acinetobacter baumannii [26], more than 16 mg/L; in the data set with Klebsiella pneumoniae [28], 2 mg/L. Also, in data set [12], the Activity result is listed as “Non-Toxic”. Moreover, the “fold change (FC)” value with Klebsiella pneumoniae [21] was determined as 1024; with Klebsiella pneumoniae [25], 256; in the data set with Klebsiella pneumoniae [27], 32. Further, the outcome with Klebsiella pneumoniae [24] was Active.
